In the RNAGym collection of RNA variant scans (doi:10.1126/science.aae0568):
Variants at the floor of the assay were thinned out.

B1: tRNA (parent)
chain: GUUCCGUUGGCGUAAUGGUAACGCGUCUCCCUCCUAAGGAGAAGACUGCGGGUUCGAGUCCCGUACGGAACG

Variants of: B1
Assay: yeast fitness relative to wild type (ratio to wild type); higher = fitter; tRNA-Arg(CCU), competitive growth, 37 C, YPD
Method in brief: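 Variants of the tRNA-Arg(CCU) gene, chemically synthesised with a 3% per-site mutation rate at 69 sites, were placed at the native genomic locus in Saccharomyces cerevisiae. The pooled strains were competed in YPD at 37°C for 24 hours in six parallel replicates. Gene amplicons from the start population and from each end population were read by 100-nucleotide paired-end sequencing. Darwinian fitness relative to wild type came from changes in genotype frequencies; genotypes needed ≥ 100 starting reads, and estimates < 0.5 were set to 0.5.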

Row | Variant | yeast fitness
1 | A21G A36U A45U C49U U64A A70U | ≤ 0.5
2 | U3A G25A C49G A65G | ≤ 0.5
3 | A20C C29G C31U A57U | ≤ 0.5
4 | U35G A43G U59A | 0.658
5 | A20G C27G A43U G68C | 0.582
6 | G12A C29U C55G A65U | ≤ 0.5
7 | C5U G12C U28A | 0.545
8 | A15G G17A C46U | 0.738
9 | C5G A21C C33G | ≤ 0.5
10 | G6C G48A | 1.01
11 | C31U A40G C61G | ≤ 0.5
12 | C30U A42C G67C A69U | ≤ 0.5
13 | C24G A36C A70C | 0.567
14 | G18A C33U | ≤ 0.5
15 | G23A A43C | 0.826
16 | C4U C5A A21G A43U C46U G51C C55U A65C | ≤ 0.5
17 | A14U A20C C31U A37G | ≤ 0.5
18 | C49U U54C C66G | ≤ 0.5
19 | A20G C61G | 0.617
20 | G6A A15G C30U A69U | ≤ 0.5
21 | C4A C29U A37G G39C C49U G67A | ≤ 0.5
22 | U19C G41C A70U | 0.671
23 | G12C A57U | 0.663
24 | U13C C29A G51C | 0.624

Row | Variant | yeast fitness
25 | A20U C31A | 0.803
26 | C24G C33G G63A | ≤ 0.5
27 | U19C G41C A65G | 0.663
28 | G10A A14U C31A U35G C46A A65U | ≤ 0.5
29 | U3C U13C U16A A42G C49G U54C G63C A70U | 0.532
30 | C22U A42U G51C C62U A70U | 0.505
31 | A21G G23A C27G A37U G44A C49U G67C A69U | ≤ 0.5
32 | U2A U3A G39A A42C | ≤ 0.5
33 | G39A G68U | 0.824
34 | G6C A14G C27A A42C G52A G56A G63C | ≤ 0.5
35 | C4U G17A C22U | ≤ 0.5
36 | G41A A65G A70G | 0.63
37 | U8A C24U A40U A42G A45U | ≤ 0.5
38 | C4U A42C A69U | 0.633
39 | U3C A21G C27A A36U A40G | ≤ 0.5
40 | A20G C33U G39A A69C | ≤ 0.5
41 | G6C C29U C31U U54G A65U G67A | ≤ 0.5
42 | G50A U53C C62A A69U | 0.517
43 | G6C A43G | 0.851
44 | U2A U16C C30A C61G | ≤ 0.5
45 | G25A A37U G41A C62G | ≤ 0.5
46 | U13A A37C G41A U47A U59C | ≤ 0.5
47 | U2G C4G C31A A37C A57G G67C A69U | ≤ 0.5
48 | U7C C31U U47C | ≤ 0.5

Row | Variant | yeast fitness
49 | A21U A57C | 0.619
50 | U3A G9C C34U | 0.548
51 | C11G G23A G38A G39C G50A G56C | 0.613
52 | C4G G10A G41C | ≤ 0.5
53 | U8C G23A A57C | 0.661
54 | U7C A42C G58A | ≤ 0.5
55 | G12A A21C U35G G51A | ≤ 0.5
56 | A20G U28A A69C | ≤ 0.5
57 | U7A C27A G50C C60U A70C | ≤ 0.5
58 | U19G C49G | 0.69
59 | C4U G9C C61A A69C | ≤ 0.5
60 | C5U C22A C62G | 0.546
61 | G6C C11G A20G G48C A57G U59A C60A | ≤ 0.5
62 | G18C | 0.659
63 | U2C G38A A70G | 0.541
64 | C34U C55U G67C | 0.558
65 | C24U C31G | 0.845
66 | U2A C24A A42U | ≤ 0.5
67 | G6C C11U C34G | ≤ 0.5
68 | G17A U53G C55U | ≤ 0.5
69 | A14G G67C | 0.763
70 | A42C G63A | 0.818
71 | U16A U53G C62G | ≤ 0.5
72 | C24A C31G G51C C55U G58C | ≤ 0.5

Row | Variant | yeast fitness
73 | G10A A42G A65G | ≤ 0.5
74 | G23A C29A | 0.536
75 | G9A C11G C22U A40G | ≤ 0.5
76 | C29U A37G | 0.729
77 | C4G C66G | 0.671
78 | U28A G50C | 0.609
79 | C27G C29G G51C | ≤ 0.5
80 | U8G A36U | 0.515
81 | C31U A40G G63A A70U | ≤ 0.5
82 | U53C A57G C66U | ≤ 0.5
83 | U28C C33A A42C A45U G63C | ≤ 0.5
84 | A43C | 0.997
85 | C11A C27A A69U | ≤ 0.5
86 | C5U C33U A65G C66A | ≤ 0.5
87 | C4A C33A C34U G39C U54A | ≤ 0.5
88 | U2G G25U A65U | 0.532
89 | C29G G44C C49G C61G | ≤ 0.5
90 | A21U G51A C66A | ≤ 0.5
91 | C27U G44C | 1.03
92 | C4G G17A C29U C66U | ≤ 0.5
93 | C33U U47C A57G | ≤ 0.5
94 | A21G C24G | 0.642
95 | C5U U13A C62A | 0.546
96 | C24G A57C U64A | ≤ 0.5

Row | Variant | yeast fitness
97 | U13G C49U | 0.693
98 | A21C C34G A43U | ≤ 0.5
99 | C22G C24G C29U C33U A37C G52A C61U | ≤ 0.5
100 | U32A G39A C49G | ≤ 0.5
101 | C11G C33U | ≤ 0.5
102 | A36C A42U A43G G63C A69U | ≤ 0.5
103 | G9A G23A A36G | 0.652
104 | U7G A15C G44A | ≤ 0.5
105 | C34G G50C | ≤ 0.5
106 | U2C U3G G10A A69C | ≤ 0.5
107 | G41A G51A A70C | 0.542
108 | C24A C29G U35A A43C | 0.929
109 | G25C C34U G41A C49G | 0.54
110 | G17A C22G C29U | ≤ 0.5
111 | C4G C31A A42C C46G | 0.561
112 | U3C U19A C22U G23A | ≤ 0.5
113 | C4A U7A U59A | ≤ 0.5
114 | G6C G18C A21G A40U C49U C61U A70G | 0.564
115 | A37U G68A | 0.736
116 | C24G A36C C55G A65G | ≤ 0.5
117 | C31U A65U G68U | 0.699
118 | U2C A45G | 0.883
119 | G23C C31G A40U G51A | 0.656
120 | C22G A36C U47A C66G | ≤ 0.5

Row | Variant | yeast fitness
121 | U3A C46A G56A | 0.713
122 | G6A U13A U16A C24G C33G C62G | ≤ 0.5
123 | U3C C31G U59A | ≤ 0.5
124 | U26C C30G | 0.651
125 | C31G A43G G51A | 0.593
126 | C24A C62G | 0.706
127 | U2C G50A G51A | 0.511
128 | C11A C34G U59G | ≤ 0.5
129 | U2G G12A C31G C33G A40U G52A C60G C62U | ≤ 0.5
130 | G10C G23A A45C U54C | 0.58
131 | G6C A70C | 0.938
132 | U13A U28C G58C A69U | 0.7
133 | A43U C46A G63A | 0.689
134 | C4U U32C C34U G38A | ≤ 0.5
135 | A14C A15G C46G A69G | ≤ 0.5
136 | U13A A21C U54G C66U | ≤ 0.5
137 | A15C G39A | 0.664
138 | C4G U13A A21C U35A A65C | ≤ 0.5
139 | A15U A37U C49G A65G | ≤ 0.5
140 | A15U C29A C34G | ≤ 0.5
141 | C11U C55A G56C G67C | ≤ 0.5
142 | U2G A20G C22A A40C C46G G48A C49U G63A | ≤ 0.5
143 | G18A G25A C46U | 0.508
144 | C11U A37C | 0.724

Row | Variant | yeast fitness
145 | U47G G50C | ≤ 0.5
146 | C4G C33G A42U U47G U54A C61A | ≤ 0.5
147 | U2C A14G A57C A69U | ≤ 0.5
148 | C29U C31U U54G | 0.522
149 | A45U G67C | 0.738
150 | C31A A42C C46G G67A | 0.625
151 | U3C U59C A69C | 1.02
152 | U8A C31A C61U | ≤ 0.5
153 | C22G G44C | 0.942
154 | A21G G25C | 1.04
155 | C4U G6A G25A U32C | ≤ 0.5
156 | U7A G10C A57U | ≤ 0.5
157 | G17A A42U A57U | ≤ 0.5
158 | A20C A21C C30G G39C A42G | 0.631
159 | A21G G56U G58C A69U | ≤ 0.5
160 | G17A G58A C61U | 0.59
161 | U16A C27G U64C C66U G67A | ≤ 0.5
162 | C29A A57U A65C | 0.584
163 | G44A A65G | 1
164 | C33U A70G | 0.6
165 | A14C U32G G56A | ≤ 0.5
166 | G9C A65C A70U | 0.539
167 | U3A C30G C33U | 0.536
